The values below come from ChEMBL document CHEMBL3992537, “Design, Synthesis, and Biological Evaluation of Small, High-Affinity Siglec-7 Ligands: Toward Novel Inhibitors of Cancer Immune Evasion” (J Med Chem, 2017).

The target in series [1] is T1, Sialic acid-binding Ig-like lectin 7 (Homo sapiens, UniProt Q9Y286). Put plainly: Binding affinity to human IgG1-fused Siglec-7-Fc assessed as inhibition of Siglec-7-Fc binding to RBC preincubated for 10 mins followed by RBC addition measured after 20 mins by FACS analysis. The procedure, abridged:
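Siglec-7-Fc (human IgG1 fusion), 0.2 μg/mL, premixed 10 min at RT in PBS with inhibitor dilution series. The mix is then added to pelleted freshly isolated human RBCs (0.1% suspension) for 20 min on ice. Bound Fc is detected with biotin goat anti-human Fc (10 μg/mL) and streptavidin-PE, then formaldehyde-fixed and read by flow cytometry. % inhibition is from MFI, with unstained RBCs as 100% and no inhibitor as 0%. IC50 derived.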
A general note: Flow cytometry measures light scatter and fluorescence of single cells or particles in a stream.

The target in series [2] is T1, Sialic acid-binding Ig-like lectin 7. The series can be described thus: Ratio of 3'sialyllactose Kd to relative inhibitory potency of test compound for human IgG1-fused Siglec-7-Fc by ELISA. The procedure, abridged: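 The Kd value is extrapolated by dividing the known Kd of 3′sialyllactose by the ELISA relative inhibitory potency. The ELISA uses plate-bound 6′sialyl-LacNAc-polyacrylamide with AP-precomplexed Siglec-7-Fc, 2.5 h at 37 °C, read at 405 nm.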
A general note: In an ELISA, binding on a coated surface is turned into a signal by an enzyme label.

A short description of series [3]: Cytotoxicity against human MEL1106 cells assessed as viable cells. In kind it is cell-based.
Series [4] deals with T1, Sialic acid-binding Ig-like lectin 7. The series can be described thus: Binding affinity to human IgG1-fused Siglec-7-Fc measured after 2.5 hrs by ELISA. The method in brief:
(§1)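 Streptavidin-coated plates carry 4 μg/mL biotinylated 6′sialyl-N-acetyllactosamine-polyacrylamide and are BSA-blocked. Ligand 10-fold dilutions (1 mM to 1 × 10⁻⁵ mM, PBS) and hSiglec7-Fc precomplexed with AP anti-human IgG are added for 2.5 h at 37 °C. Plates are developed with p-nitrophenyl phosphate (pH 9.8) and read at 405 nm for IC50. 3′- and 6′-sialyllactose serve as references for relative potency.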

Another series has as its system K562. The series can be described thus: Cytotoxicity against human K562 cells assessed as viable cells. In kind it is cell-based.
For series [5], the target named is T1, Sialic acid-binding Ig-like lectin 7. The series can be described thus: Binding affinity to human IgG1-fused Siglec-7-Fc measured after 2.5 hrs by ELISA relative to 3'sialyllactose. The procedure, abridged: as §1
Series [6] can be described thus: Cytotoxicity against human NK cells assessed as viable cells up to 10 mM. In kind it is cell-based. The settings on record: nk cell. The method in brief:
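Human NK cells are isolated by negative selection from PBMCs and prestimulated 24 h with 100 IU/mL IL-2. They are then incubated 24 h with the Siglec-7 inhibitor at concentrations up to 10 mM. Viability is assessed by live–dead staining and flow cytometry.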

In series [7] the target is Sialic acid-binding Ig-like lectin 9 (Homo sapiens) (UniProt Q9Y336). Put plainly: Binding affinity to human IgG1-fused Siglec-9-Fc assessed as inhibition of Siglec-9-Fc binding to K562 cells preincubated for 10 mins followed by K562 cell addition measured after 20 mins by FACS analysis. The procedure, abridged: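 Human IgG1-fused Siglec-9-Fc is preincubated with inhibitor dilutions, then co-incubated with K562 cells instead of RBCs. Later steps follow the RBC assay: anti-Fc-biotin and streptavidin-PE detection, fixation, and flow cytometry. Inhibition is calculated from MFI as for RBCs. At least three independent experiments.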

The target in series [8] is T1, Sialic acid-binding Ig-like lectin 7. Put plainly: Binding affinity to human IgG1-fused Siglec-7-Fc assessed as inhibition of Siglec-7-Fc binding to RBC preincubated for 10 mins followed by RBC addition measured after 20 mins by FACS analysis relative to sodium (4S,5R,6R)-5-acetamido-4-hydroxy-2-methoxy-6-((1R,2R)-1,2,3 trihydroxypropyl)tetrahydro-2H-pyran-2-carboxylate. The method in brief: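 RBC flow-cytometry competition as above: Siglec-7-Fc 0.2 μg/mL with ligand 10 min at RT, then RBCs 20 min on ice, detected by anti-Fc-biotin/streptavidin-PE MFI. The reference ligand α-Me Neu5Ac is run in the same test. Relative inhibitory potency is calculated intra-test against it to offset inter-test variation from fresh RBCs.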

Active and inactive are the calls of the source. No cut-off for these calls is given here.

T1 sequence (Q9Y286 whole entry, the tested form may be a part): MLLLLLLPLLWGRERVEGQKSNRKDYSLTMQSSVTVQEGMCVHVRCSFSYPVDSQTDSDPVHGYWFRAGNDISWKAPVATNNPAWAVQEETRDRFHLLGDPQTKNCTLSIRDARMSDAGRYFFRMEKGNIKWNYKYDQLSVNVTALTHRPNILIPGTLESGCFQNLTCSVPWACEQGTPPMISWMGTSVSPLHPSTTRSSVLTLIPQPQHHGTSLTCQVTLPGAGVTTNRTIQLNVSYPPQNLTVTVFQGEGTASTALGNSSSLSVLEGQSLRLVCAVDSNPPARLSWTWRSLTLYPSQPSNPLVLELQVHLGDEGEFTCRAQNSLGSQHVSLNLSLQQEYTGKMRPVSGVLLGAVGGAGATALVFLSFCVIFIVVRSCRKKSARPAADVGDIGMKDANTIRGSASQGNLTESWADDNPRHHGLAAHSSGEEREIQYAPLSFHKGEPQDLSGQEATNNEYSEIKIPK
Chain of Sialic acid-binding Ig-like lectin 9 (Homo sapiens) (Q9Y336 whole entry, the tested form may be a part): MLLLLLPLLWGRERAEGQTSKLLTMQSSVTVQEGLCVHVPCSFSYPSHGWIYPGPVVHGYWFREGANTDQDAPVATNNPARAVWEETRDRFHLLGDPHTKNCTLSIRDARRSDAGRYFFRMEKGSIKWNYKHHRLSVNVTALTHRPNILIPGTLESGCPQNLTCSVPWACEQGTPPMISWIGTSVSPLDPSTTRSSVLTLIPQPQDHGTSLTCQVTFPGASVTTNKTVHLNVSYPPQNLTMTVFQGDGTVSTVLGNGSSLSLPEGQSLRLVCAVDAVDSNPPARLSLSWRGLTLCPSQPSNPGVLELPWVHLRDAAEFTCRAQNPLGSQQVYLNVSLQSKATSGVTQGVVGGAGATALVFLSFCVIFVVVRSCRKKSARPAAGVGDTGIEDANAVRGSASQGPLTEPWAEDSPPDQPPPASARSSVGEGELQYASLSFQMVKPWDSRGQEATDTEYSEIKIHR

The term IC50 denotes the midpoint of a concentration-inhibition curve. Take `CC(=O)N[C@H]1[C@H]([C@H](O)[C@H](O)CNS(C)(=O)=O)O[C@@](OCCCn2cc(-c3ccc(-c4ccccc4)cc3)nn2)(C(=O)[O-])C[C@@H]1O.[Na+]`: the IC50 in series [1] was 2.6 µM; in series [4], 260 µM. Moreover, the Ratio in [2] came to 4.8. Moreover, the Activity result (in series [3]; in the series on K562; in series [6]) was “Non-Toxic” in each case. For the same molecule, the fold change (FC) is 141 in [5] and 3120 in series [8]. The inhibition result in series [7] was “Active”.
